This passage reports cytotoxicity results from ChEMBL document CHEMBL4513216, “Probing the Open Global Health Chemical Diversity Library for Multistage-Active Starting Points for Next-Generation Antimalarials” (ACS Infect Dis, 2020).

The structures appear in SMILES notation.

The data set can be described thus: Toxicity liver stage against HepG2, at 10uM. It is filed as cell-based. Also on record: test concentration 10 uM, cell line HepG2-A16-CD81EGFP. The note with it: human, HepG2-A16-CD81EGFP cells; read-out: INHIBITION
An outline of the steps: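 Uninfected HepG2-A16-CD81EGFP cells, 3 × 10^3 per well, 1536-well, plated on prespotted compound at 10 μM final, parasite-free screening media added to match infected plates; puromycin 10 μM positive, DMSO 0.5% negative; run in parallel with 48 h PbLuc assay at 37 °C, 5% CO2; viability by CellTiter-Glo luminescence, normalized to controls.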

In the case of `CN(C)C1CCN(C(=O)C2SCCc3ccccc32)CC1` (configuration not stated), the cytotoxicity at 10 µM was -4.67%. With `Cc1nc(N2CCCC2)nc(C)c1NC(=O)c1ccco1` the figure was -7.7%; with `CN(C)c1ccc(CC(=O)N[C@@H]2CCNC[C@H]2O)cc1`, -7.82%; with `Cc1cc(C)nc(C2CCCN2C(=O)c2cnco2)n1` (configuration not stated), -1.45%. The figure for `O=C1OC2(CCNCC2)CN1CC(=O)N1CCCC1c1ccco1` (configuration not stated) is -14.6%; for `Cc1nc2c(c(NC(C)C)n1)CCN(C(=O)c1cc[nH]n1)CC2` it is 6.71%. The figure for `O=C1CC(N(C(=O)c2ccc(F)c(F)c2)C2CC2)C(=O)N1` (configuration not stated) is 2.1%; for `Cc1ccc(N2CC3(COCCN(Cc4ccncc4)C3)OCC2=O)s1` (configuration not stated) it is 8.59%; for `CCOc1nn(CC)cc1-c1nnc(SCc2cccnc2)n1CC` it is -0.244%. In the case of `COc1ccc2cc(C(=O)NCCNc3ccc(C)nn3)[nH]c2c1`, the cytotoxicity at 10 µM was -3.09%.

As for `COc1ccc(OC2CCN(C(=O)c3ccc(C(C)=O)s3)CC2)cc1`, the cytotoxicity at 10 µM worked out at 3.58%. On to `NCC1CCN(c2nc(C3CCCC3)nc3c2CCNCC3)C1` (configuration not stated), for which the cytotoxicity at 10 µM turned out to be 16.1%. With `CNC(=O)CCN1CCN(C(C)c2ccc(Cl)cc2)CC1` (configuration not stated) the figure was -0.82%. With `CCS(=O)(=O)c1ccccc1N1CCC(NC(C)=O)CC1`, the cytotoxicity at 10 µM was -5.31%. The figure for `O=C(c1cn[nH]c1)N1CCC2(CCCN(Cc3ccc(F)c(F)c3)C2)C1` (configuration not stated) is 6.07%; for `CCOc1cc(C(=O)N2CCN(C)CC2)cc2occc12` it is 7%. With `CC(=O)NCC(=O)N1Cc2nc(COCc3csc(C)n3)oc2C1` the figure was 0.503%; with `Cc1cccc2c1cnn2CCCNC(=O)c1cnn(C)c1`, 6.75%.

Regarding `FC(F)(F)Cn1ccnc1CNCCn1cccn1`, the cytotoxicity at 10 µM was -6.4%. Turning to `CO[C@@H]1CC[C@@H](NS(=O)(=O)c2cn(C)nc2C)[C@H]1O`, the cytotoxicity at 10 µM was -3.11%. The figure for `CS(=O)(=O)c1cccc(OCC(=O)N2CCCC2c2ccc[nH]2)c1` (configuration not stated) is 3.92%; for `Cc1ccc(CNCc2cccc3cccnc23)c(OC2CCOC2)c1` (configuration not stated) it is 1.42%. As for `Cc1cccc(COCC2c3nnn(C)c3CCN2Cc2ccoc2)n1` (configuration not stated), the cytotoxicity at 10 µM was -142%. With `CC(C)C(=O)NC1CCCN(C(=O)c2ccccc2O)C1` (configuration not stated), the cytotoxicity at 10 µM is -2.55%. With `CCc1cccc2cc(CN)c(=O)[nH]c12` the figure was 3.54%; with `O=C(Cn1nnn(-c2cccs2)c1=O)N(CC1CCOC1)C1CC1` (configuration not stated), -39.9%; with `Cc1nn(C(C)C)c(C)c1NC(=O)c1ccc(F)cc1`, -2.27%. With `Cc1cc(F)ccc1N1CCCC(NC2CCOCC2)C1=O` (configuration not stated) the figure was -11.3%. With `O=C(NCc1cccnc1N1CCCCC1)c1ccc2[nH]nnc2c1` the figure was -1.19%. On to `Cc1nc(C)n(CCCNc2ncnc(C)c2C)n1`, for which the cytotoxicity at 10 µM is -1.74%. With `CN(C)C(=O)COC1COC2(CCN(c3ncccn3)CC2)C1` (configuration not stated) the figure was -72.8%; with `CCS(=O)(=O)N1CCO[C@H]2[C@H](Oc3ncccc3F)CC[C@@H]21`, 2.63%. The figure for `CCN(Cc1nc(Cc2ccccc2)no1)C1CC1` is 6.26%; for `CCc1nnc(C2Cc3ccccc3CN2Cc2nc(C3CC3)no2)o1` (configuration not stated) it is -8.03%. The figure for `Cc1nc(C)n(CC2CN(c3nnc(C)c(C)c3C#N)CCO2)n1` (configuration not stated) is -0.00964%; for `O=C(CCn1c(=O)oc2ccccc21)NCC(O)c1ccc(Cl)cc1` (configuration not stated) it is -1.25%; for `CC(C)(C)OC(=O)NCC1CCN(C(=O)c2cc(Cl)c[nH]2)CC1` it is -3.26%. In the case of `CCn1c(C)nnc1CN(C)C1CCN(Cc2ccccn2)C1` (configuration not stated), the cytotoxicity at 10 µM turned out to be 1.8%. With `Cc1nn(CC(=O)N2CCN(c3ccc(F)cc3)CC2)c(C)c1Cl` the figure was 6.87%; with `CC(=O)Nc1sccc1C(=O)C(C)(C)C`, -44.7%; with `CN(C)CCOCC1CN(Cc2ccncc2)Cc2nnn(C)c21` (configuration not stated), 3.66%. With `CCc1nnc2n1CCN(Cc1ncc(-c3ccc(F)cc3)o1)C2` the figure was -9.42%; with `CC(C)NC(=O)N1CCC2(CC1)CC[C@@]1(C(=O)N(C)C)CN(C)C[C@@H]21`, -108%. With `Cc1cnc(C)c(-c2cc(O)c3c(c2)CN(c2ncccn2)CCO3)n1` the figure was 6.13%; with `CC(C)N(CCNCc1ccc(C#N)cc1)C1CC1`, -2.54%.

On to `CCc1nc(CN(C)Cc2nc(-c3ccccc3Cl)oc2C)no1`, for which the cytotoxicity at 10 µM is -8.83%. The figure for `COCC(=O)N1CCC2(CCN(Cc3ccccn3)CC2)CC1` is -6.62%. For the molecule `NC(=O)C1CN(C(=O)C2(c3ccc(F)cc3F)CCCC2)CCO1` (configuration not stated), the cytotoxicity at 10 µM is -5.92%. The figure for `Cc1cccc(CNC(=O)CC2CCN(S(C)(=O)=O)CC2)n1` is -1.57%.

For `O=C(c1cocn1)N1CCC2(CC1)COC(COCc1ccccn1)C2` (configuration not stated), the cytotoxicity at 10 µM is -116%.

For `COc1ccc(CNC(=O)Nc2ccc(S(=O)(=O)C(F)F)cc2)cc1`, the cytotoxicity at 10 µM is 33.6%. The figure for `O=S(=O)(c1ccccc1)N1CC[C@]2(C[C@@H](OCC3CC3)CO2)C1` is -81.3%; for `CCn1c(=O)c2sccc2n(CC(=O)Nc2cccc(Cl)c2)c1=O` it is 0.115%. As for `Cc1nc(CN2C[C@@H]3CN(c4ncc(F)cn4)C[C@@H]3C2=O)cs1`, the cytotoxicity at 10 µM is -0.673%.

In the case of `c1cnc(CC2CCN(c3cnccn3)CC2)cn1`, the cytotoxicity at 10 µM was 4.44%. The figure for `COc1cc(NC(=O)NC2CCCC2)ccc1N1CCOC1=O` is -7.09%; for `CNC(=O)C1CN(C(=O)c2cccs2)CCN(S(C)(=O)=O)C1` (configuration not stated) it is 2.41%; for `Cc1ccc(CNC(=O)Nc2nncs2)n1C` it is -0.545%. On to `Cc1cnn(C2CCCN(C(=O)c3ccc(O)nc3)C2)c1` (configuration not stated), for which the cytotoxicity at 10 µM is -2.78%. With `O=C1CC(NCc2cnc(-c3cccs3)nc2)CN1c1ccccc1` (configuration not stated) the figure was 1.58%. `CN(C)C(C)(C)CNCc1c[nH]nc1-c1cc2ccccc2o1`: the cytotoxicity at 10 µM was -3.6%.

Consider `COCC(=O)N1C[C@@H](CN2CCCN(C)CC2)[C@@H](CO)C1`, for which the cytotoxicity at 10 µM was -3.85%.

On to `O=S(=O)(NCCCn1cncn1)c1ccc2c(c1)OCCCO2`, for which the cytotoxicity at 10 µM came to 3.51%. `O=C(NCC(Cc1cccc(F)c1)N1CCCC1=O)c1ccccc1` (configuration not stated): the cytotoxicity at 10 µM was -12.2%. The figure for `Cc1nc(C(=O)N2CCCC2c2cncc(CN3CCCC3)n2)co1` (configuration not stated) is 8.99%; for `O=C(O)C1(Cc2ccccc2Cl)CCN(c2ncccc2F)CC1` it is -12.3%. The figure for `CC1CN(C)c2ccccc2CN1C(=O)c1cc(C#N)cn1C` (configuration not stated) is 14.6%.

For `CC[C@@H]1N(Cc2nccs2)CCC[C@]12CCC(=O)N2CCOC`, the cytotoxicity at 10 µM came to 2.49%.

Consider `N#CC1(C(=O)N2CCCN(Cc3cscn3)CC2)CCCCC1`, for which the cytotoxicity at 10 µM was -2.54%. Take `CC(=O)NCCNC(=O)Nc1cccc(Cl)c1SC(F)F`: the cytotoxicity at 10 µM was -13.1%.

As to `Cc1noc(CNC(=O)CN(C)c2nc3ccccc3s2)n1`, the cytotoxicity at 10 µM was -2.43%.

As to `CCN(CC)CCN(C)Cc1cn(C)nc1-c1ccc2c(c1)OCCO2`, the cytotoxicity at 10 µM came to 2.95%.

Take `O=C(c1ccc[nH]1)N1CCC2(CCCN2Cc2cccnc2)CC1`: the cytotoxicity at 10 µM came out at 6.89%. The figure for `CCc1n[nH]c(C2CN(C(=O)Cc3ccc(C)nc3)CCO2)n1` (configuration not stated) is 6.97%; for `C1CC(CO[C@@H]2CC[C@H]3[C@H]2OCCN3CC2CCOCC2)CCO1` it is 13.7%. With `CC(NCc1cnc(N2CCN(C)CC2)nc1)c1ccc(F)cc1` (configuration not stated) the figure was -5.26%; with `CN(C)CCNC(=O)CCn1ncc2c(Cl)cccc21`, 5.92%; with `N#Cc1cccc(Cl)c1NCCCc1nc(=O)[nH][nH]1`, 24.2%.

As to `CS(=O)(=O)N1CC[C@H]2O[C@H](C(=O)NCc3cccnc3)CC[C@H]21`, the cytotoxicity at 10 µM is -7.24%. The figure for `Cc1cn([C@H]2CCNC[C@]2(C)O)c(=O)[nH]c1=O` is -6.22%; for `COC1CCN(C(=O)c2cc(-c3ccc(Cl)cc3)on2)CC1` it is -0.885%; for `CCc1c(C)nc2n(c1=O)CC(C(=O)Nc1sccc1C(=O)OC)CS2` (configuration not stated) it is 3.24%. As to `OC1(c2cn(C3CCN(C4CCSC4)CC3)nn2)CCCC1` (configuration not stated), the cytotoxicity at 10 µM was 2.13%.

As for `CCc1noc(CN2CCN(Cc3cccs3)CC2)n1`, the cytotoxicity at 10 µM was -5.06%. With `CCc1nc(C)c(CNC(=O)CCCN2CCCCC2)s1` the figure was -4.65%; with `N#Cc1ccnc(N2CCN(CC(O)c3c(F)cccc3F)CC2)c1` (configuration not stated), -5.43%.

`Cc1ccn(-c2ccccc2NCc2ccccn2)n1`: the cytotoxicity at 10 µM was -9.99%.

In the case of `CN(C)c1ccc(CNC(=O)NCCc2cn3ccccc3n2)cn1`, the cytotoxicity at 10 µM was -3.06%. The figure for `Cc1nc(CN2CCN(C(=O)CCc3ccco3)CC2)cs1` is -4.39%; for `CCOc1ccc(N2CCCN=C2NC(=O)c2cccc(OC)c2)cc1` it is 5.2%; for `CCCOc1c(CNC2CCSC2)cccc1OC` (configuration not stated) it is 4.36%. On to `Cn1ccnc1C(=O)N[C@@H]1CN(Cc2ccoc2)[C@@H]2CCCO[C@@H]21`, for which the cytotoxicity at 10 µM is -99.9%.

With `O=C(C1CCOCC1)N1CCc2onc(COc3cccnc3)c2C1`, the cytotoxicity at 10 µM was -69.6%. With `Cn1ccc(C(=O)N2CCCN(CCCc3ccccc3)CC2)cc1=O` the figure was -0.942%; with `O=C1NC2(CCN(Cc3cccs3)CC2)CC1c1ccncc1` (configuration not stated), 1.2%. With `CC(O)CN1CCC(CN(C)Cc2cccc(C(=O)N(C)C)c2)CC1` (configuration not stated) the figure was -5.74%; with `O=C(CCC(=O)N1CCC(c2noc3cc(F)ccc23)CC1)NC1CC1`, 5.09%.
